# Results from paper PMC11577639 (Journal of medicinal chemistry, 2024).
# Read-outs that look alike come from different tables or passages of the source.
# Legend:
# [1] = system: N. fowleri (Nf69 strain, ATCC 30215) trophozoites; assay: N. fowleri Nf69 dose-response growth inhibition; type: cell-based, Naegleria fowleri
# [2] = system: Human neuronal SH-SY5Y cells (ATCC CRL-2266); assay: SH-SY5Y cytotoxicity assay; type: cell-based; details: Table 3; SH-SY5Y CC50 / Nf69 EC50
# Mouse pharmacokinetics = type: in vivo, female CD-1 mice; details: female, CD-1, mouse, plasma, iv, 11 mg/kg
# In short: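 Female CD-1 mice, n = 3/group. First study: single IV 11.1 mg/kg or PO 10.7 mg/kg (fasted), 10% NMP/20% cremophor EL/70% water, plasma at 0.5, 2, 4, 8, 12 h, brain homogenised in MeOH/PBS at 12 h. Second: fasted, IP 44 mg/kg suspension in 10% DMSO/30% cremophor EL/60% water, plasma at 2 and 4 h. LC-MS/MS, verapamil internal standard. LLOQ 1 ng/mL plasma, 10 ng/g brain.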
# Mouse plasma stability = type: in vitro ADME; details: male, CD-1, mouse
# In short: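 Test compound added from DMSO stock to CD-1 mouse plasma (EDTA-K2, ≥20 male donors). Incubated at 37 °C for 0, 10, 30, 60 or 120 min. Protein precipitated with tolbutamide and labetalol in acetonitrile, then shaken and centrifuged. Supernatant diluted in water and analysed by LCMS with internal standard. Enalapril maleate, bisacodyl and procaine HCl as controls.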
# Plasma protein binding = type: in vitro ADME; details: CD-1 mouse
# In short: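 96-well equilibrium dialysis against CD-1 male mouse plasma (EDTA-K2), test compound on donor side in triplicate, dialysis buffer on receiver side. Incubated 4 h at 37 °C, 5% CO2, slow shaking. Both sides sampled, diluted in acetonitrile containing tolbutamide, labetalol, metformin and internal standard, centrifuged and analysed by LC-MS/MS. Warfarin as positive control.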
# [3] = BBB parallel artificial membrane permeation assay; type: in vitro ADME; details: for BBB PAMPA CNS class: classified against positive and negative controls
# In short: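 Porcine polar brain lipid in dodecane coated on filter membrane. Test compound from DMSO stock diluted in PBS pH 7.4 in donor wells, PBS acceptor, room temperature incubation. Donor and filter-well concentrations measured by HPLC. Verapamil, clonidine, hydrocortisone and theophylline as […]. Pe > 15 nm/s scored CNS+, ≤ 15 CNS-.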
# [4] = SH-SY5Y cytotoxicity assay; type: cell-based, human; details: human, SH-SY5Y neuroblastoma cells
smiles,measurement,setting,value
"CN1CC[C@H]2c3nc4ccc(Cl)cc4c(=O)n3CC[C@H]21 (racemic) [31a, (±)-(3aR,12bR)-9-Chloro-3-methyl-2,3,3a,4,5,12b-hexahydropyrrolo[3′,2′:3,4]pyrido[2,1-b]quinazolin-7(1H)-one]",EC50,"[1]; read-out: EC50, N. fowleri Nf69, tested up to 10 μM",> 10 µM
"CN1CCC[C@@H]2c3nc4ccc(C(F)(F)F)cc4c(=O)n3CC[C@H]21 (racemic) [±−15b, (±)-(4aR,13bS)-4-Methyl-10-(trifluoromethyl)-1,2,3,4,4a,5,6,13b-octahydro-8H-[1,6]naphthyridino[5,6-b]-quinazolin-8-one]","SI (selectivity index, CC50/EC50)",[2],>18.2
CN1CCC[C@@H]2c3nc4ccc(Cl)cc4c(=O)n3CC[C@H]21 (racemic) [±−16b],"SI (selectivity index, CC50/EC50)",[2],>20.0
"CN1CCC[C@@H]2c3nc4cc(Cl)c(Cl)cc4c(=O)n3CC[C@H]21 (racemic) [±−21b, (±)-(4aR,13bS)-10,11-Dichloro-4-methyl-1,2,3,4,4a,5,6,13b-octahydro-8H-[1,6]naphthyridino[5,6-b]quinazolin-8-one]","SI (selectivity index, CC50/EC50)",[2],>100
"CN1CCC[C@@H]2c3nc4ccc(C(F)(F)F)cc4c(=O)n3CC[C@H]21 (single isomer, unassigned) [trans-15b-ent-1]","SI (selectivity index, CC50/EC50)",[2],>80.0
"CN1CCC[C@@H]2c3nc4ccc(Cl)cc4c(=O)n3CC[C@H]21 (single isomer, unassigned) [trans-16b-ent-1]","SI (selectivity index, CC50/EC50)",[2],>71.4
"COc1cc2nc3n(c(=O)c2cc1Cl)CC[C@H]1[C@H]3CCCN1CC1COC1 (single isomer, unassigned) [trans-57b-ent-2]",clearance at 12 h,Mouse pharmacokinetics,40.8 ± 7.6 mL/min/kg
same,half-life,Mouse plasma stability,> 289 min
same,plasma protein binding,Plasma protein binding,74% bound
same,BBB PAMPA CNS class,[3],CNS+ (Pe > 15 nm/s = CNS+)
"COc1cc2nc3n(c(=O)c2cc1Cl)CC[C@@H]1[C@@H]3CCCN1CC(C)C (single isomer, unassigned) [trans-62b-ent-1]","SI (selectivity index, CC50/EC50)",[2],>32.3
"CCCCCCCCCCCCCCCCOP(=O)([O-])OCC[N+](C)(C)C [miltefosine, reference compound]",EC50,"[1]; Naegleria fowleri, ATCC30215",35.7 ± 9.1 µM
"CN1CCC[C@H]2c3nc4ccc(C(F)(F)F)cc4c(=O)n3CC[C@@H]21 [trans-15b-ent-2, (4aS,13bR)-4-Methyl-10-(trifluoromethyl)-1,2,3,4,4a,5,6,13b-octahydro-8H-[1,6]naphthyridino[5,6-b]quinazolin-8-one]",CC50 at 72 h,[4],> 20 µM
same,"SI (selectivity index, CC50/EC50)",[2],>4.7
"CN1CCC[C@H]2c3nc4ccc(Cl)cc4c(=O)n3CC[C@@H]21 [trans-16b-ent-2, (4aS,13bR)-10-Chloro-4-methyl-1,2,3,4,4a,5,6,13b-octahydro-8H-[1,6]naphthyridino[5,6-b]quinazolin-8-one]",CC50 at 72 h,[4],> 20 µM
same,"SI (selectivity index, CC50/EC50)",[2],>5.0
"CN1CCC[C@H]2c3nc4cc(Cl)c(Cl)cc4c(=O)n3CC[C@@H]21 [trans-21b-ent-2, (4aS,13bR)-10,11-Dichloro-4-methyl-1,2,3,4,4a,5,6,13b-octahydro-8H-[1,6]naphthyridino[5,6-b]quinazolin-8-one]",CC50 at 72 h,[4],> 20 µM
same,"SI (selectivity index, CC50/EC50)",[2],>7.7
"COc1cc2nc3n(c(=O)c2cc1Cl)CC[C@@H]1[C@@H]3CCCN1CC1COC1 [trans-57b-ent-1, (4aR,13bS)-10-Chloro-11-methoxy-4-(oxetan-3-ylmethyl)-1,2,3,4,4a,5,6,13b-octahydro-8H-[1,6]naphthyridino[5,6-b]-quinazolin-8-one]",plasma protein binding,Plasma protein binding,74% bound
same,"BBB PAMPA, Peavg","[3]; averaged data from duplicate runs, 4 h",182 nm/s
same,BBB PAMPA CNS class,[3],CNS+ (Pe > 15 nm/s = CNS+)
same,"SI (selectivity index, CC50/EC50)",[2],>40.8
